Screening data deposited in PubChem by several laboratories.
ATG4B inhibitor: blocks human ATG4B protease cleavage of LC3 substrate. ATG4B cleavage of LC3-PLA2, NBD-HPC fluorescence, 1 h. inhibition, % at 8.33 µM. 340,000 compounds, 0.51% hits; in the data active = inhibition above about 40%
GRIN3A LBD mod: modulates the human NR3A ligand-binding domain. 340,000 compounds, 2.5% hits. NR3A LBD differential scanning fluorimetry, Tm shift; 0% = protein alone, 100% = glycine-bound protein. Tm shift relative to glycine control, % at 25 µM;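 active = melting temperature shift of at least 10% of the positive control shift, at one fixed dose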
UCH37 DUB inh: blocks the human deubiquitinase UCH37. inhibition, % (no concentration beside the values). AID 588478. purified proteasome/UCH37, Ub-AMC cleavage fluorescence. Q9Y5K5. 330,000 compounds, 0.33% hits;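 active = mean inhibition over replicate wells above about 20%, limit read from the data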
Target sequence (Q9Y5K5 whole entry, looked up): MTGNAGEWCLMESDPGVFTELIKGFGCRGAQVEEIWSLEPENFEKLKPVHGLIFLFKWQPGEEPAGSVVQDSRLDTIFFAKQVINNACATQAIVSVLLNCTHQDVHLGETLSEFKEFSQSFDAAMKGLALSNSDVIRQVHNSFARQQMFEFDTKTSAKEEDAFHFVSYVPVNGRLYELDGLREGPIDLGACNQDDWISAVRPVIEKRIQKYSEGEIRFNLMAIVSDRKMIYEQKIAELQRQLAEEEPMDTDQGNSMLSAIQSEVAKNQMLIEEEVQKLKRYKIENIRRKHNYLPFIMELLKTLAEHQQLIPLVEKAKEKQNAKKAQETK
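Material: human UCH37 enzyme supplied as purified proteasome complex / Amount: 0.15 nM proteasome as dispensed / Buffer or medium: pH 7.4 Tris-HCl (50 mM) with ovalbumin, ATP-MgCl2, DTT / Times: preincubation 30 min, reaction 25 min, room temperature / Technique: AMC fluorescence from Ub-AMC cleavage, excitation 355 nm, emission 460 nm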
NadD inh: blocks S. aureus nicotinate mononucleotide adenylyltransferase. 360,000 compounds, 0.78% hits. inhibition, % at 20 µM. purified NadD enzyme, colorimetric absorbance read-out; in the data active = inhibition above about 26%
SENP1 FRET inh: SENP1 (human) catalytic domain inhibition; recombinant SENP1 catalytic domain, CyPet-SUMO1-YPet FRET cleavage; inhibition, % at 10 µM; 360,000 compounds, 0.21% hits;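 active = inhibition at least 30% at 10 µM, raw YFP signal under a set limit, fluorescence ratio 0.5 to 1.5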
Target sequence (Q9P0U3 419-644 limits assumed): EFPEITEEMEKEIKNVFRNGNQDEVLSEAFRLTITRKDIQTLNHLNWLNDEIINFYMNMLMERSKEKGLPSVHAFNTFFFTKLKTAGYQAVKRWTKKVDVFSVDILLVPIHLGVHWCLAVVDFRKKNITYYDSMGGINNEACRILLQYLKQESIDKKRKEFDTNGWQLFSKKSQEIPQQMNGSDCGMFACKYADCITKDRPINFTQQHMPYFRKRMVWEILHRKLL
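Material – human SENP1 catalytic domain · Input – SENP1 enzyme, 20 pM final · Compound dosing – single concentration of 10 µM compound, 0.5% DMSO final · Timing – enzyme reaction for 50 min at room temperature, dark · Measured by – FRET fluorescence in CFP and YFP emission channels · Control set – no-enzyme wells low, DMSO-plus-enzyme wells high control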
A number is an active result; - = inactive; . = no result shown. Rows were chosen to be rich in hits. Some 3.6% of all compounds tested hit in one or more screens of this group.

SMILES	ATG4B inhibitor	GRIN3A LBD mod	UCH37 DUB inh	NadD inh	SENP1 FRET inh
C=CCn1nnnc1SCC(=O)Nc1cccc(C(F)(F)F)c1	-	16	-	-	-
N#Cc1ccc(C=NN=C(N)N)cc1	.	.	-	.	.
CC(=O)Nc1ccc(NC(=O)COC(=O)c2cc([N+](=O)[O-])ccc2N2CCOCC2)cc1	-	23	-	-	-
CCOc1ccc2nc(NC(=S)NCc3ccccc3)sc2c1	-	19	-	-	-
N#CC1=C(N)Oc2cc(O)c(C=Nc3ccccc3)cc2C1c1ccccc1 (stereo not drawn)	-	-	-	-	-
Cc1cc(-c2n[nH]c(=S)n2N=Cc2ccc(Br)s2)n[nH]1	.	.	-	.	.
CC(C)N1CCc2c(sc(NC(=O)c3cc4cc([N+](=O)[O-])ccc4s3)c2C(N)=O)C1	-	10	-	-	-
CCOc1ccccc1C=Nn1c(C2CCCCC2)n[nH]c1=S	.	.	-	.	.
Cn1c(C(C#N)C(=O)c2sc3ccccc3c2Cl)nc2ccccc21 (stereo not drawn)	-	-	-	-	-
Cc1cc(C(=O)Nc2ccc(S(=O)(=O)N3CCOCC3)cc2)ccc1[N+](=O)[O-]	-	30	-	-	-
COc1ccc(NC(=O)/C(N=Nc2cc(S(=O)(=O)Nc3ccc(OC)cc3)ccc2OC)=C(\C)O)cc1	-	10.8	-	-	-
C/C(C=NNC(=O)c1cccnc1)=C\c1ccccc1	.	.	-	.	.
COc1cc(NC(=O)CN2C(=O)C(=O)N(CC(C)C)C2=O)cc(OC)c1	-	29.2	-	-	-
COc1ccccc1NCC(=O)NN=Cc1sccc1C	.	.	-	.	.
CCCCc1ccc(NC(=S)NCc2cccs2)cc1	-	11	-	-	-
Oc1ccc(/C=N/Nc2ccc(Cl)nn2)c(O)c1O	-	22	.	-	-
CCN(CC)c1ccc(/C=N/N2C(=O)c3ccccc3C2=O)c(O)c1	-	24	.	-	-
COc1cc(/C=C2\SC(=S)N(NC(=O)c3ccncc3)C2=O)ccc1O	-	-	-	-	48.8
Cc1ccc(C)c(N2CCN(S(=O)(=O)c3ccc4c(c3)NC(=O)CO4)CC2)c1	-	11	-	-	-
COc1ccc(C(=O)NC2CCCCC2)cc1OC1CCN(C(C)C)CC1	-	13	-	-	-
O=C(CON=Cc1ccccc1)N1c2ccccc2Oc2ccccc21	.	.	-	.	.
COc1ccc(C=NNC(=O)Cc2ccc(Cl)cc2)cc1OC	.	.	35	.	.
COc1ccc(-n2nc3c(c2NC(=O)c2ccc(S(=O)(=O)N4CCOCC4)cc2)CS(=O)(=O)C3)cc1	-	-	-	-	-
COc1ccc(-c2csc3ncnc(N4CCN(S(=O)(=O)c5cccs5)CC4)c23)cc1	-	-	-	-	-
Cc1ccc(NCC(=O)N/N=C/c2ccc(-c3cccc(C(F)(F)F)c3)o2)cc1	-	25	.	-	-
SMILES	ATG4B inhibitor	GRIN3A LBD mod	UCH37 DUB inh	NadD inh	SENP1 FRET inh
Cc1nc2c(sc(=S)n2Cc2ccco2)c(=O)n1CC(=O)Nc1ccc(F)cc1	-	14	-	-	-
COc1cc(OC)c(C#N)c(S(=O)(=O)Cc2ccccc2)c1	-	11.7	-	-	-
c1ccc2c(NCCc3c[nH]c4ccccc34)c3ccccc3nc2c1	-	-	.	-	-
O=C(Nc1ccccc1)Nc1cc(Cl)cc(Cl)c1	-	.	.	-	-
N#Cc1ccc(-c2cccnc2)nc1SCC(=O)Nc1sc2c(c1C#N)CCC2	-	-	-	-	-
O=S(=O)(N=C(Sc1ccc(Cl)cc1)c1ccccc1)c1ccccc1	.	.	-	.	.
Cc1ccc(CN2CCN(N=Cc3ccc(N(C)C)cc3)CC2)cc1	.	.	-	.	.
CC(=NNC(=O)CSc1nc2ccccc2s1)c1cccnc1	.	.	-	.	.
Cc1nc2sccn2c(=O)c1S(=O)(=O)NCC1CCN(Cc2ccccc2Cl)CC1	-	12	-	-	-
NC(=S)Nc1ccc(Oc2ccc(NC(N)=S)cc2)cc1	-	14.4	-	-	-
COc1ccc(OC)c(-n2nnnc2SCC(=O)NCc2ccc3c(c2)OCO3)c1	-	11	-	-	-
COc1ccc(Cl)cc1NC(=O)c1nnn(CC(=O)Nc2ccc3c(c2)OCO3)c1N	-	20	-	-	-
N/C(=N\N=C/c1ccc(Br)cc1)N/N=C\c1ccc(Br)cc1	-	28	.	-	-
COc1ccc2nc(NC(=O)CSc3nnc4n3C(C)(C)Cc3ccccc3-4)sc2c1	-	10	-	-	-
O=C1COc2ccc(S(=O)(=O)N3CCN(c4cccc(Cl)c4)CC3)cc2N1	-	-	-	-	-
CCOc1ccc(NC(=O)CCn2c(=O)[nH]c3ccsc3c2=O)cc1	-	19	-	-	-
CC(=NNS(=O)(=O)c1ccc([N+](=O)[O-])cc1)c1ccc2c(c1)OCO2	.	.	-	.	.
Cc1ccc(NN=C2CS(=O)(=O)N(C)c3ccsc32)cc1	.	.	-	.	.
CCCOc1ccc(Cc2nn3c(=O)c(=Cc4ccco4)sc3nc2=O)cc1	.	.	-	.	.
O=C(OCc1nc2ccsc2c(=O)[nH]1)c1cc(Br)c(Br)s1	-	22.2	-	-	-
O=C(CCCNC(=O)/C(=C/c1ccc(Br)cc1)NC(=O)c1ccccc1)OCc1ccccc1	-	-	-	-	-
COc1cc(C(=O)NN=C(C)Cc2ccccc2)cc(OC)c1OC	.	.	-	.	.
Cc1ccc(OCCOc2ccc(Br)cc2C=NNC(N)=O)cc1	.	.	-	.	.
N#Cc1c(C(F)(F)F)cc(-c2ccccc2)nc1SCC(=O)Nc1sc2c(c1C#N)CCC2	-	10	-	-	-
O=C(Cn1c(C(F)(F)F)nc2ccccc21)N=Nc1c(O)[nH]c2ccc(Br)cc12	-	10	-	-	-
COc1ccccc1NCC(=O)NN=Cc1cccnc1	.	.	-	.	.
Cc1cc(C(=O)Nc2ccc(Nc3ccccc3)cc2)ccc1[N+](=O)[O-]	-	12	-	-	-
